Assay outcomes from PubChem BioAssay.
TbMetRS inhib = blocks T. brucei methionyl-tRNA synthetase activity; purified T. brucei MetRS, ATP depletion, Kinase-Glo luminescence; inhibition, % at 11.9 µM; 360,000 compounds, 0.4% hits;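 active means inhibition above a per-plate cutoff of the control wells' mean inhibition plus 3 SD, cut at about 5.5% in these data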
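Material – parasite MetRS enzyme · Medium – HEPES-MgCl2-KCl buffer plus DTT, spermine, BSA, pyrophosphatase · Reagent – ATP, methionine and E. coli bulk tRNA substrates · Times – 15 min enzyme-compound preincubation, 2 h reaction, 10 min detection, 25 °C · Measured by – luminescence of leftover ATP · Evaluation – percent inhibition relative to median high and low control wells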
NLRP3 yeast inh = NALP3 inhibition in yeast; Yeast reconstituted NLRP3/ASC/caspase-1, beta-gal luminescence, 24 h; inhibition, % at 10 µM; 330,000 compounds, 0.39% hits;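 active means inhibition of 50% or more; inactive means inhibition below 50%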
NALP1 inh = inhibitors of NALP1 inflammasome in yeast | inhibition, % at 10 µM | S. cerevisiae NALP1/ASC/caspase-1 growth, X-gal OD620, 72 h | AID 2071 | 280,000 compounds, 0.61% hits; in the data active means inhibition mostly above about 24%, no sharp cut-off; inactive means mostly below about 32%
MC4R antagonist = blocks human MC4R cAMP signaling | MC4R-expressing cells, MTII-stimulated cAMP, LANCE TR-FRET | 360,000 compounds, 0.48% hits | P32245 | AID 540295 | inhibition, % at 6.5 µM;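 active means inhibition above its plate's cutoff, the mean of tested wells on that plate plus 3 SD, cut at about 29% in these data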
Target sequence (P32245 whole entry, looked up): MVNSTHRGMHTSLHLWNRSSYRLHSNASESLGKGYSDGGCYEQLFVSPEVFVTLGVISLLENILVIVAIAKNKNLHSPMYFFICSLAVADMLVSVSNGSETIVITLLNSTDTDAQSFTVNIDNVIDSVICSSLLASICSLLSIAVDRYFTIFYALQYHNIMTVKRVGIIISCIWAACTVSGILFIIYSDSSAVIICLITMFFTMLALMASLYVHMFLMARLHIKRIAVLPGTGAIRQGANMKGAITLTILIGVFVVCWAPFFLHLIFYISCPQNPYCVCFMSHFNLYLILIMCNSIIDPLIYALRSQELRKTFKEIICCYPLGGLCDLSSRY
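Assay system: U2OS cells stably expressing human melanocortin 4 receptor (MC4R) / Dosing: 6.5 µM / Timing: compound 30 min, challenge 1 h, detection 1 h / Measured by: Eu-cAMP/anti-cAMP TR-FRET, emission 671 nm / Replicates: singlicate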
MC4R barr agon = agonists of human melanocortin 4 receptor (MC4R) beta-arrestin; P32245; U2OS MC4R beta-arrestin complementation, luminescence; percent of melanotan II response, DMSO zero; activation, % at 8.9 µM; 360,000 compounds, 0.98% hits; AID 540308;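 active means activation above a per-plate cutoff, the mean activation of sample wells on that plate plus 3 SD, cut at about 8% in these data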
A1 inh = inhibitors of the anti-apoptotic protein A1, read as caspase activation | MEF A1-2A-BIM cells, Caspase-Glo 3/7 luminescence, 3 h; percent of clofoctol response, vehicle zero | caspase activation, % (test concentration not listed) | 330,000 compounds, 0.066% hits;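 active means over half of replicate activation scores above 10%, or exactly half above 10 with the replicate mean above 10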
MC4R barr conf = human MC4R beta-arrestin agonism confirmation; shares compounds with MC4R barr agon; U2OS MC4R beta-arrestin recruitment, luminescence; scaled DMSO 0%, Melanotan II 100%; activation, % at 8.9 µM; 2,400 compounds, 31% hits; AID 602192;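 active means mean activation across replicates above the hit cutoff set in the earlier primary screen, cut at about 8% in these data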
MOR DOR agonist = activates mu-delta opioid heterodimer, MC4R agonist counter-screen. shares compounds with MC4R barr agon. U2OS PathHunter beta-arrestin, beta-gal luminescence; percent of deltorphin B response, DMSO zero. activation, % at 9.2 µM. 2,400 compounds, 5.8% hits. AID 602194;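 active means mean activation across replicates exceeds the hit threshold derived in the earlier primary screen, cut at about 18% in these data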
Tb MetRS conf = confirmation of Trypanosoma brucei MetRS inhibitors. inhibition, % at 11.9 µM. shares compounds with TbMetRS inhib. T. brucei MetRS enzyme, luminescence (ATP depletion). 1,400 compounds, 93% hits; in the data active means inhibition above about 7%
Jurkat cytotox = counter-screen for T. brucei MetRS inhibitors: Jurkat cell cytotoxicity; shares compounds with TbMetRS inhib; Jurkat cells viability, ATP luminescence; inhibition, % at 8.3 µM; 1,400 compounds, 12% hits; in the data active means inhibition above about 15%
TbMetRS FP orth = inhibits T. brucei methionyl tRNA synthetase in orthogonal FP test; shares compounds with TbMetRS inhib; purified T. brucei MetRS, fluorescence polarization; inhibition, % at 11.9 µM; 1,400 compounds, 44% hits; AID 651607; in the data active means inhibition above about 17%
Hits are given with their value; i = inactive; nt = not tested or not shown. A selection: hits, their analogues and other compounds. The true share with any hit is near 2.5%.

SMILES | TbMetRS inhib | NLRP3 yeast inh | NALP1 inh | MC4R antagonist | MC4R barr agon | A1 inh | Tb MetRS conf | Jurkat cytotox | TbMetRS FP orth | others
CC[C@H]1OC(=O)[C@H](C)[C@@H](O[C@H]2C[C@@](C)(OC)[C@@H](O)[C@H](C)O2)[C@H](C)[C@@H](O[C@@H]2O[C@H](C)C[C@H](N(C)C)[C@H]2O)[C@](C)(O)C[C@@H](C)C(=O)[C@H](C)[C@@H](O)[C@]1(C)O | i | nt | i | i | i | i | nt | nt | nt
O=C(c1ccccc1)c1c[nH]c(C(=O)NNc2cccc(Cl)n2)c1 | i | i | i | i | i | i | nt | nt | nt
O=C(Nc1cccc(/C=C/c2ccccn2)c1)c1ccc(-n2cncn2)c([N+](=O)[O-])c1 | 23.1 | i | nt | i | i | i | 62.3 | 21.6 | 55.4
O=[N+]([O-])c1ccc(CSc2nc3ncc(Br)cc3[nH]2)cc1 | i | i | nt | i | i | i | nt | nt | nt
COc1ccc(NC(=O)c2cccc(N3C(=O)c4ccc(C(=O)Nc5ccc(OC)c(O)c5)cc4C3=O)c2)cc1O | i | i | i | i | i | i | nt | nt | nt
COc1cc(C(=O)NNC(=S)NC(=O)c2ccc(Cl)cc2)cc(OC)c1OC | i | i | i | i | i | i | nt | nt | nt
NC1=NC2OC(CO)C(O)C2O1 (stereo not drawn) | i | nt | nt | i | i | nt | nt | nt | nt
CC(C)OCCCN1CC(=O)N2C(c3cccc([N+](=O)[O-])c3)c3[nH]c4ccccc4c3C[C@H]2C1=O (stereo partly drawn) | 93 | i | i | i | i | i | 95 | i | 85
O=C(CSc1ccc(-c2ccc(F)cc2)nn1)NCc1ccco1 | i | i | i | i | i | i | nt | nt | nt
NC(=O)c1cccc(-c2ccnc3c2CC(C(=O)Nc2ccc(Cl)cc2)O3)c1 (stereo not drawn) | 52 | nt | nt | i | i | nt | 70 | i | 47
CC(C)NC(=O)C1(C)CCN1C(=O)c1ccc2c(c1)OCO2 (stereo not drawn) | i | nt | nt | i | i | nt | nt | nt | nt
OC(c1ccc(Cl)cc1)c1ncc(-c2cccc(F)c2)[nH]1 (stereo not drawn) | i | nt | nt | i | i | nt | nt | nt | nt
Cn1c(COc2ccc(Cl)cc2Cl)nnc1SCC(=O)NCC1CCCO1 (stereo not drawn) | 6.0 | i | i | i | i | i | 16.6 | i | i
O=C(c1ccncc1)c1ccc(N2CCN(C3CC(=O)N(Cc4cccs4)C3=O)CC2)cc1 (stereo not drawn) | 6.6 | i | i | i | i | i | 14 | i | i
O=C1C(Nc2ccc(O)cc2)=C/C(=N/S(=O)(=O)c2cccs2)c2ccccc21 | 6.2 | nt | i | i | i | nt | 9.8 | 94.2 | i
O=C(O)CCCn1nc(-c2ccccc2)c2ccccc21 | i | i | i | i | i | i | nt | nt | nt
CC(C)c1ccc(N)c(S(=O)(=O)O)c1 | 7.7 | i | i | i | i | i | i | i | i
NNC(=O)CSc1nc(-c2ccccc2)cn1-c1ccccc1 | 7.2 | i | i | i | i | i | i | i | i
COc1ccc(OCCOC(=O)Nc2ccccc2)cc1 | i | i | i | i | i | i | nt | nt | nt
N#CCCCc1cc2cc(F)ccc2cn1 | i | i | nt | i | i | i | nt | nt | nt
O=C(CC(Nc1ccccc1)C(=O)O)c1ccccc1 (stereo not drawn) | i | i | i | i | i | i | nt | nt | nt
Nc1cc(C(=O)OCC(=O)NCCCc2ccccc2)ccc1Cl | 9.0 | i | i | i | i | i | 18 | i | i
O=[N+]([O-])c1ccc(CNc2ccc(Cl)cc2)s1 | i | i | nt | i | i | i | nt | nt | nt
Cc1cc(C)c(O)c(-c2cc(C(=O)NCCc3ccc(S(N)(=O)=O)cc3)[nH]n2)c1 | 5.7 | i | nt | i | i | i | 15 | i | 17
CCCn1c(NCc2cc(OC)ccc2OC)nc2ccccc21 | 11 | i | i | i | i | i | 20 | i | i
SMILES | TbMetRS inhib | NLRP3 yeast inh | NALP1 inh | MC4R antagonist | MC4R barr agon | A1 inh | Tb MetRS conf | Jurkat cytotox | TbMetRS FP orth | others
O=C(Nc1nnc(COc2ccccc2F)s1)Nc1ccccc1F | 15 | i | nt | i | 12 | i | 25 | i | i | MC4R barr conf=i;MOR DOR agonist=i
O=C(c1ccc(Cl)cc1)c1c[nH]c(C(=O)NNc2cccc(Cl)n2)c1 | 22 | i | i | i | 8.3 | i | 28 | i | i
O=C(NCCc1nc2ccccc2[nH]1)c1ccc(Cl)c([N+](=O)[O-])c1 | 94 | i | i | i | i | i | 100 | i | 97
CCC1Nc2ncnc(N3CCCCC3)c2N(Cc2ccc(Cl)cc2)C1=O (stereo not drawn) | i | i | nt | i | i | i | nt | nt | nt
NS(=O)(=O)c1cccc(NC(=O)CN2CCc3ccccc32)c1 | 9.2 | i | i | i | i | i | 9.7 | i | i
CC(C)(C)NC(=O)CCC1COc2ccccc2O1 (stereo not drawn) | i | i | i | i | i | i | nt | nt | nt
Cc1ccc(S(=O)(=O)/C(C#N)=C/c2c[nH]c3ccccc23)cc1 | 19 | i | i | i | i | i | 40 | i | 24
C[C@@H]1CN([C@@H](C)CO)C(=O)CCCn2cc(nn2)CO[C@H]1CN(C)C(=O)c1ccc2ccn(C)c2c1 | i | nt | nt | i | i | nt | nt | nt | nt
Cc1ccc(NC(=O)CCC(=O)OCc2ccc(Br)cc2)cc1 | 16.8 | i | i | i | i | i | 25.5 | i | i
CC(=O)N(/N=C1\Sc2ccccc2C1=O)c1ccc(C)cc1C | i | i | i | i | i | i | nt | nt | nt
CC(=O)N(C1=C(N)C(=O)c2ccccc2C1=O)C(C)C | i | i | i | i | i | i | nt | nt | nt
COC(=O)c1sc(N2C(=O)C(O)=C(C(=O)c3ccc(C)o3)C2c2ccco2)nc1C (stereo not drawn) | i | i | i | i | i | i | nt | nt | nt
Cc1ccc2nc(/C(C#N)=C\c3cc(O)ccc3[N+](=O)[O-])[nH]c2c1 | 14 | i | i | i | i | i | 38 | i | i
COCCN1CC(=O)N2C(c3cccc(OC)c3)c3[nH]c4ccccc4c3C[C@H]2C1=O (stereo partly drawn) | 11 | i | i | i | i | i | 24 | i | i
OC1(c2cccc(C(F)(F)F)c2)CCN(c2ncnc3c2[nH]c2ccc(F)cc23)CC1 | 12 | nt | nt | i | 9.8 | nt | 24 | 34 | i | MC4R barr conf=i;MOR DOR agonist=i
Cc1ccc(NC(=O)/C=N/OCC(=O)NCc2ccccc2Cl)cc1 | 16 | i | nt | i | i | i | 29 | i | i
Cc1cc(Cl)cc(C)c1OCCCCCn1ccnc1 | 7.8 | i | i | i | i | i | 19 | i | i
